This is a sample that favours compounds with a hit; in the whole collection about 2% have one here.
Dynein cargo inh = inhibitors of GR-EGFP nuclear translocation, primary screen, dynein cargo transport inhibitor project, imaging, high-content, 3617.4 mouse cells; test concentration mostly 20 µM; stimulated with dexamethasone, 1 µM; hits give low values; z-score, hits read low; 220,000 compounds, 0.47% hits; AID 1381, 2008;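 active = plate z-score of nuclear minus cytoplasmic receptor signal below a set negative limit, without overly bright fluorescence or cell loss, cut at about -3.5 in these data, passing the limit was not always enough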;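 also: z-score of nuclear minus cytoplasmic ring GR-EGFP intensity difference per well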
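Buffer or medium: tetracycline-free induction medium containing charcoal-stripped FBS / Reagent: dexamethasone agonist, 1.0 µM final, for 30 min / Technique: automated 10x imaging of fixed Hoechst-stained cells / Times: induction 48 h, compound 1 h, agonist 30 min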
HSV replic up = enhancers of HSV replication in host cells, fold increase, host cell viability; HSV replication augmentation in cells; maximum fold increase; 220,000 compounds, 0.005% hits; AID 1956, 2009; in the data active = maximum fold increase above about 1.5; inconclusive = no clear call, values can overlap the other calls; tested in PC3 cells
INS promoter inh = inhibitors of insulin promoter-driven GFP, primary screen, imaging, TRM-6 cells, eGFP reporter, cell count | reporter expression induced with tamoxifen | inhibition, % at 2 µM | 130,000 compounds, 0.9% hits | AID 1273, 2008;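 active = inhibition above the mean plus 3 SD, with well images judged a real hit on visual review, cut at about 60% in these data, passing the limit was not always enough; inconclusive = inhibition over the cutoff but images rejected on review; inactive = inhibition not above the cutoff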
Autophagy HCS = autophagy modulators in MEF cells, primary screen, imaging, high-content, MEF GFP-LC3; calls only at 10 µM (by protocol); MEF GFP-LC3 puncta imaging; test concentration mostly 10 µM; AID 463193, 2010; 190,000 compounds, 0.98% hits;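 active = percentage of spot-positive cells more than 3 SD above its plate mean, without a fluorescence outlier flag or 80% toxicity; inconclusive = no clear call, values can overlap the other calls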
Insulin prom up = insulin promoter activators in MIN6 cells, imaging, high-content screening, mouse beta cells; MIN6 insulin promoter-GFP reporter; hits give high values; z-score at 5 µM; 190,000 compounds, 0.3% hits; AID 1625, 2009;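 active = z-score above 3 at 5 µM with at least 500 cells counted in the well; inconclusive = wells under 500 cells, flagged as cytotoxic or low count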
Furin inh = human furin inhibitors, primary screen, biochemical, fluorescence intensity; purified furin, fluorogenic substrate cleavage; inhibition, % at 20 µM or 30 µM; 220,000 compounds, 0.061% hits; P09958; in the data active = inhibition above about 25%
Target sequence (P09958 108-714 limits assumed): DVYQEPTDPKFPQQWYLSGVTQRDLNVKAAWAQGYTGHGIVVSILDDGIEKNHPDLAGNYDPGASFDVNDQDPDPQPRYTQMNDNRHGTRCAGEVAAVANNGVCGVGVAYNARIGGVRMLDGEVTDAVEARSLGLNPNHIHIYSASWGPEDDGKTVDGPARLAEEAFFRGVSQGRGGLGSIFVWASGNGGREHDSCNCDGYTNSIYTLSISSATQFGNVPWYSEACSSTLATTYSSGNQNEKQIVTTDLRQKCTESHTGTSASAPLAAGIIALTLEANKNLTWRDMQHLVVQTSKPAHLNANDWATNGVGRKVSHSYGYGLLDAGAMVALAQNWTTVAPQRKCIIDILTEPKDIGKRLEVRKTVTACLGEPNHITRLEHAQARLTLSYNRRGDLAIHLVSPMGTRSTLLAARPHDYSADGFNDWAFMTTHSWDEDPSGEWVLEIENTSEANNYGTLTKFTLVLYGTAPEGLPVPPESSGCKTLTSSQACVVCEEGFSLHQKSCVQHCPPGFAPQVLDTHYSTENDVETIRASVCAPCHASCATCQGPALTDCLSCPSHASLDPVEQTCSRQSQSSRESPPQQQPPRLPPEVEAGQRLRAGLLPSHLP
Numbers stand for hits; - = inactive; ? = inconclusive; . = no result given; + = active, no number.

SMILES | Dynein cargo inh | HSV replic up | INS promoter inh | Autophagy HCS | Insulin prom up | Furin inh
COc1ccc(S(=O)(=O)Nc2ccccc2C(N)=O)cc1OC | - | - | - | - | - | -
C=CCNC(=O)/C(=C\c1ccc(Br)cc1)NC(=O)c1ccccc1OC | - | - | . | - | 3.42 | -
O=C(O)c1cc(-c2ccncc2)nc2ccc(F)cc12 | - | - | - | - | 3 | -
CC(C)c1ccc(/C=N/Nc2cc(N3CCOCC3)nc(N3CCOCC3)n2)cc1 | - | - | - | - | - | -
O=C(O)C1CCN(C(=O)COc2ccc(Br)cc2)CC1 | - | - | . | - | - | -
CCNC(=S)N=Nc1c(O)[nH]c2ccc(C(C)C)cc12 | - | - | 64.3 | - | - | -
CCn1c(O)c(/C=C/C=C/C=Nc2ccccc2)sc1=S | - | - | - | - | - | -
Cc1nc2c([nH]c3ccc(Br)cc32)s1 | - | - | 95 | - | - | -
c1ccc2c(c1)ncn2-c1ccc(-c2ccnc3ncnn23)cc1 | - | - | . | + | - | -
O=C(CNC(=S)N(Cc1ccccc1)Cc1cccnc1)NC1CCCCC1 | - | - | . | - | . | -
Cc1oc(S(=O)(=O)N2CCCC2)cc1C(=O)Nc1ccccc1 | - | - | . | . | - | -
CCCCN(C)CCNC(=O)C(NC(=O)C1CCC(C)CC1)C(C)C (stereo not given) | - | - | - | - | - | -
CCOc1ccccc1N(CC(=O)Nc1ccc2c(c1)OCO2)S(C)(=O)=O | - | - | . | - | - | -
COc1cc(NC(=O)c2ccc(-c3ccc(Br)cc3)o2)ccc1NC(=O)C(C)C | - | - | - | + | - | -
CCCn1nnc(NC(=O)COc2ccc(C3CCCCC3)cc2)n1 | - | - | 100.0 | - | - | -
COc1ccc(S(=O)(=O)NCC2CCCN(C(=O)c3ccccc3)C2)cc1 (stereo not given) | - | - | . | - | - | -
C[n+]1cc(C(=O)N2CCCCC2)ccc1/C=C/c1c[nH]c2ccccc12 | - | ? | . | - | 3.95 | -
Brc1ccc2[nH]c3c(c2c1)CCC3 | - | - | . | . | - | -
CC(=O)CSc1cc(-c2ccccc2)nc2ncnn12 | - | - | . | . | - | -
Nc1nc2c(s1)CCc1c-2cnn1-c1ccccc1 | -6.01 | - | - | - | - | -
N=c1c(-c2nc3ccccc3[nH]2)cc(C(=O)c2cccs2)nn1-c1ccccc1 | - | - | - | + | . | -
COc1cccc(C(=O)/C=C/c2ccc(N3CCCCC3)c([N+](=O)[O-])c2)c1 | - | - | . | - | . | -
O=c1c(-c2n[nH]c(=S)n2-c2ccccc2)cccn1Cc1cccc(Cl)c1 | - | - | . | - | - | -
COC(=O)c1ccc(NC(=S)NC2CC3CCC2C3)cc1 (stereo not given) | - | - | - | - | - | -
Cc1c(N=C2N=C(NC(=O)NC(C)(C)C)c3ccccc32)c(=O)n(-c2ccccc2)n1C | - | - | . | - | - | -
SMILES | Dynein cargo inh | HSV replic up | INS promoter inh | Autophagy HCS | Insulin prom up | Furin inh
CCC(C)NC(=O)C(=O)NCC1CCCN1CC (stereo not given) | - | . | - | - | - | -
CCC(=O)OCC(=O)c1cc(C)n(-c2ccc(Br)cc2)c1C | - | - | . | - | - | -
COc1ccc2nc(SCC(=O)Nc3ccc4sc(C)nc4c3)c(C#N)cc2c1 | - | - | - | + | - | -
COc1ccc(NC(=O)CSc2nc(N)c(C#N)cc2C#N)cc1 | - | - | - | - | . | -
O=C(CCCc1nc2ccccc2s1)NNC(=O)CCN1CCN(Cc2ccccc2)CC1 | - | - | . | - | - | -
Cc1cccc(CSc2cccc3cccnc23)c1 | - | - | - | + | . | -
O=C1NC2=C(CCc3ccccc32)C(c2ccccc2)N1 (stereo not given) | - | - | 61.1 | - | - | -
COc1ccc(-c2nnn(CCC(=O)O)n2)cc1 | - | - | - | - | - | -
CCOC(=O)c1cc(C)sc1/N=C/C1C(=O)CCCC1=O | - | - | - | - | - | 36.6
COc1ccc(N2CC(NC(=O)NCCC(C)C)CC2=O)cc1 (stereo not given) | - | - | . | - | - | -
CCOc1ccc(C(=O)Nc2cc(C)c3c(=O)oc4ccccc4c3n2)cc1 | - | - | . | + | ? | -
O=c1[nH]c(N2CCN(c3ccccc3)CC2)nc2c1CCCC2 | - | - | - | - | - | -
O=C(O)c1ccc(-c2ncc[nH]2)cc1 | - | - | 80 | - | - | -
COC(=O)C1=C2SC(C)C(=O)N2C(N)=C(C#N)C1c1ccc(OC)c(OC)c1 (stereo not given) | - | - | 81.8 | - | - | -
COc1ccc(NS(=O)(=O)c2cc(NC(=O)c3nc4nc(C)cc(C)n4n3)ccc2C)cc1 | - | - | . | + | - | -
Cc1ccccc1NC(=O)C(=Cc1ccc(C(=O)O)cc1)C(=O)Nc1ccccc1C | - | - | - | - | - | -
O=C(Nc1ccc([N+](=O)[O-])cc1)c1cc(-c2ccccn2)nc2c(Cl)cccc12 | - | - | . | + | - | -
CC(C)CC1CC(C)(c2csc(NNC(=O)c3ccccc3)n2)OC1=O (stereo not given) | - | - | - | - | - | -
CCN(CC)C(=O)CSc1nc2cc3c(cc2c(=O)n1Cc1ccc(OC)cc1)OCO3 | - | - | - | - | . | -
Cc1c(C(=O)N/N=C/c2ccncc2)no[n+]1[O-] | - | - | . | - | - | -
COc1ccc(OCCCn2cc(/C=C3/C(=N)N4C=C(C)SC4=NC3=O)c3ccccc32)cc1 | - | - | - | + | - | -
O=C(c1ccc(Br)cc1)c1cc([N+](=O)[O-])ccc1N1CCOCC1 | - | - | . | + | - | -
COc1cccc(C2CCCN2Cc2nc(-c3cnccn3)no2)c1 (stereo not given) | - | - | . | - | . | -
COc1ccc(CCc2nc(C)ccc2O)cc1 | - | - | 89 | - | - | -
COc1ccccc1NCC(=O)NNC(C)C(=O)Nc1cccc(Cl)c1 (stereo not given) | - | - | - | + | - | -
CCOC(=O)c1ccc(N=c2sc(C(=O)OC)cc(=O)n2-c2ccc(C(=O)OCC)cc2)cc1 | - | - | - | - | - | -
Cc1c(C#N)c(O)n(C)c(=O)c1N=Nc1ccc(S(N)(=O)=O)cc1 | - | - | 65.0 | - | . | -
CCN(CC)S(=O)(=O)c1ccc(NC(=O)c2cc(C(=O)OC)cc([N+](=O)[O-])c2)cc1 | - | - | 70.6 | - | - | -
Cc1ccc(/C(C#N)=C\c2ccc(N3CCOCC3)o2)cc1 | - | - | - | - | . | -

Screening results as filed in PubChem BioAssay.
